# Experimental data reported in ChEMBL document CHEMBL4715822, “Structure-based lead optimization to improve antiviral potency and ADMET properties of phenyl-1H-pyrrole-carboxamide entry inhibitors targeted to HIV-1 gp120” (Eur J Med Chem, 2018).
# Test system: Human immunodeficiency virus 1
# Assay: Antiviral activity against HIV-1 HXB-2 infected in human TZM-bl cells assessed as reduction in viral infection pretreated for 30 mins before viral infection and measured after 3 days by luciferase based single cycle infection assay
# Assay type: functional, organism-based
# Conditions: Human immunodeficiency virus 1, M:B_HXB2R
row,SMILES,IC50 [µM]
1,NC[C@@H](NC(=O)c1ccc(-c2ccc(C(F)(F)F)c(F)c2)[nH]1)c1ncc(CO)s1,0.2
2,NC[C@H](NC(=O)c1ccc(-c2ccc(C(F)(F)F)c(F)c2)[nH]1)c1ncc(CO)s1,0.44
3,NC[C@@H](NC(=O)c1ccc(-c2cc(F)c(Cl)c(F)c2)[nH]1)c1nc(CO)c(CO)s1,2.7
4,CNC[C@H](NC(=O)c1ccc(-c2ccc(C(F)(F)F)cc2)[nH]1)c1nc(CO)cs1,0.31

# Test system: not listed separately
# Assay: Antiviral activity against HIV-1 3B infected in human MT2 cells assessed as reduction in viral infection pretreated for 30 mins before viral infection and measured after 4 days by ELISA based multi cycle infection assay
# Assay type: functional, cell-based
# Conditions: Human immunodeficiency virus 1, M:B_HXB2R
row,SMILES,IC50 [µM]
1,NC[C@@H](NC(=O)c1ccc(-c2ccc(C(F)(F)F)c(F)c2)[nH]1)c1ncc(CO)s1,0.24
2,NC[C@H](NC(=O)c1ccc(-c2ccc(C(F)(F)F)c(F)c2)[nH]1)c1ncc(CO)s1,0.25
3,NC[C@@H](NC(=O)c1ccc(-c2cc(F)c(Cl)c(F)c2)[nH]1)c1nc(CO)c(CO)s1,3.34
4,CNC[C@H](NC(=O)c1ccc(-c2ccc(C(F)(F)F)cc2)[nH]1)c1nc(CO)cs1,0.1

# Test system: not listed separately
# Assay: Cytotoxicity against human PBMC cells assessed as reduction in cell viability incubated for 1 hr followed by complete medium addition and measured after 48 hrs by XTT assay
# Assay type: cell-based
# Conditions: not given
row,SMILES,CC50 at 49 h [µM]
1,NC[C@@H](NC(=O)c1ccc(-c2ccc(C(F)(F)F)cc2)[nH]1)c1ncc(CO)s1,61
2,NC[C@H](NC(=O)c1ccc(-c2cc(F)c(Cl)c(F)c2)[nH]1)c1ncc(CO)s1,> 60
3,NC[C@H](NC(=O)c1ccc(-c2cc(F)c(Cl)c(F)c2)[nH]1)c1nc(CO)cs1,61

# Test system: not listed separately
# Assay: Apparent permeability across basolateral to apical side in human Caco2 cells incubated for 2 hrs by LC-MS/MS analysis
# Assay type: ADME, cell-based, Caco-2
# Conditions: Caco-2
# Method in brief: (§1)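 Caco-2 monolayers grown three weeks to differentiate; compound in transport buffer pH 7.4 (glucose, 10 mM HEPES, HBSS) added apical (A-B) or basal (B-A) side, with or without 100 μM verapamil; 2 h incubation, both sides sampled. Lucifer yellow 100 μM on A side checks integrity (≤2% transport). Papp = (dQ/dt)/(C0 × A); efflux ratio = Papp(B→A)/Papp(A→B).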
row,SMILES,Papp B→A at 2 h [×10⁻⁶ cm/s]
1,NC[C@H](NC(=O)c1ccc(-c2cc(F)c(Cl)c(F)c2)[nH]1)c1nc(CO)cs1,17

# Test system: not listed separately
# Assay: Solubility in 5% DMSO at pH 7.4 at 500 uM incubated for 90 mins in shaker by spectrophotometry
# Assay type: physicochemical
# Conditions: not given
# Method in brief: (§2)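 DMSO stock diluted to 500 μM in universal aqueous buffer pH 7.4 with 2 or 5% DMSO final; quadruplicate, 90 min shaking at room temperature in filter plate, vacuum filtered; filtrate in 20% acetonitrile read by UV absorbance at six wavelengths. Filtrate/standard ratio binned as ~500, 100–500 or <100 μM.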
row,SMILES,"solubility kinetic at […], 500 µM [µM]"
1,NC[C@H](NC(=O)c1ccc(-c2cc(F)c(Cl)c(F)c2)[nH]1)c1nc(CO)cs1,500

# Test system: Human immunodeficiency virus 1
# Assay: Antiviral activity against pseudovirus HIV-1 HXB-2 harboring Env A204D mutant infected in human U87.CD4.CXCR4 cells assessed as reduction in viral infection pretreated for 30 mins before viral infection and measured after 3 days by luciferase based assay
# Assay type: functional, cell-based, M:B_HXB2R
# Conditions: not given
# Method in brief: (§3)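 Pseudoviruses made in HEK293T by co-transfecting an Env-deleted backbone (pSG3Δenv or pNL4-3.Luc.R-.E-) with an HXB-2 Env plasmid carrying single or double substitutions; Env sequences confirmed by sequencing. Virus pretreated 30 min with graded compound, added to U87-CD4-CXCR4 cells (1 × 10⁴/well, plated overnight), incubated 3 days. Cells lysed, luciferase measured, IC50 calculated.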
row,SMILES,IC50 [µM]
1,NC[C@H](NC(=O)c1ccc(-c2cc(F)c(Cl)c(F)c2)[nH]1)c1nc(CO)cs1,0.87

# Test system: not listed separately
# Assay: Inhibition of HIV1 gp120-mediated cell-cell fusion between viral envelope expressing in human HL2/3 cells to CD4/CCR5 receptor expressing in human TZM-bl cells after 1 hr by luciferase reporter gene assay
# Assay type: cell-based
# Conditions: Human immunodeficiency virus 1, HL2/3, 1 h
row,SMILES,IC50 [µM]
1,CC1(C)CC(NC(=O)C(=O)Nc2ccc(Cl)cc2)CC(C)(C)N1,9.1

# Test system: not listed separately
# Assay: Apparent permeability across apical to basolateral side in human Caco2 cells incubated for 2 hrs by LC-MS/MS analysis
# Assay type: ADME, cell-based, Caco-2
# Conditions: Caco-2
# Method in brief: as §1
row,SMILES,Papp A→B at 2 h [×10⁻⁶ cm/s]
1,NC[C@H](NC(=O)c1ccc(-c2cc(F)c(Cl)c(F)c2)[nH]1)c1nc(CO)cs1,0.471

# Test system: not listed separately
# Assay: Protein binding in human plasma assessed as unbound fraction at 5 uM by LC-MS/MS analysis
# Assay type: ADME, cell-free
# Conditions: not given
row,SMILES,fraction unbound at 5 µM
1,NC[C@H](NC(=O)c1ccc(-c2cc(F)c(Cl)c(F)c2)[nH]1)c1nc(CO)cs1,0.00281

# Test system: TZM
# Assay: (§4) Cytotoxicity against human TZM-bl cells assessed as reduction in cell viability incubated for 3 days by XTT assay
# Assay type: cell-based
# Conditions: tzm, 72 h, time 3 day
row,SMILES,CC50 [µM]
1,NC[C@@H](NC(=O)c1ccc(-c2ccc(C(F)(F)F)c(F)c2)[nH]1)c1ncc(CO)s1,18.5
2,NC[C@H](NC(=O)c1ccc(-c2ccc(C(F)(F)F)c(F)c2)[nH]1)c1ncc(CO)s1,30.5
3,NC[C@@H](NC(=O)c1ccc(-c2cc(F)c(Cl)c(F)c2)[nH]1)c1nc(CO)c(CO)s1,53
4,CNC[C@H](NC(=O)c1ccc(-c2ccc(C(F)(F)F)cc2)[nH]1)c1nc(CO)cs1,22.4

# Test system: not listed separately
# Assay: as §4
# Assay type: cell-based
# Conditions: TZM-bl cells, time 3 day
row,SMILES,CC50 at 72 h [µM]
1,NC[C@H](NC(=O)c1ccc(-c2cc(F)c(Cl)c(F)c2)[nH]1)c1ncc(CO)s1,39.5
2,NC[C@H](NC(=O)c1ccc(-c2cc(F)c(Cl)c(F)c2)[nH]1)c1nc(CO)cs1,42.1

# Test system: Human immunodeficiency virus 1
# Assay: Antiviral activity against HIV-1 3B infected in human H9 cells assessed as reduction in viral transmission to TZM-bl cells incubated for 48 hrs by luciferase based assay
# Assay type: functional, organism-based
# Conditions: Human immunodeficiency virus 1, 3B, H9, 48 h
row,SMILES,IC50 [µM]
1,NC[C@H](NC(=O)c1ccc(-c2cc(F)c(Cl)c(F)c2)[nH]1)c1nc(CO)cs1,0.079

# Test system: not listed separately
# Assay: Metabolic stability in human liver microsomes assessed as intrinsic clearance at 3 uM incubated for 120 mins by LC-MS/MS analysis
# Assay type: ADME, Microsome
# Conditions: read-out: CLH
row,SMILES,microsomal CLint at 3 µM [µL/min/mg]
1,NC[C@H](NC(=O)c1ccc(-c2cc(F)c(Cl)c(F)c2)[nH]1)c1nc(CO)cs1,1.6

# Test system: not listed separately
# Assay: (§5) Cytotoxicity against human MT2 cells assessed as reduction in cell viability incubated for 4 days by XTT assay
# Assay type: cell-based
# Conditions: MT2 cells, time 4 day
row,SMILES,CC50 at 96 h [µM]
1,NC[C@H](NC(=O)c1ccc(-c2cc(F)c(Cl)c(F)c2)[nH]1)c1ncc(CO)s1,37
2,NC[C@H](NC(=O)c1ccc(-c2cc(F)c(Cl)c(F)c2)[nH]1)c1nc(CO)cs1,32.6

# Test system: MT2
# Assay: as §5
# Assay type: cell-based
# Conditions: mt2, 96 h, time 4 day
row,SMILES,CC50 [µM]
1,NC[C@@H](NC(=O)c1ccc(-c2ccc(C(F)(F)F)cc2)[nH]1)c1ncc(CO)s1,32
2,NC[C@@H](NC(=O)c1ccc(-c2ccc(C(F)(F)F)c(F)c2)[nH]1)c1ncc(CO)s1,21.5
3,NC[C@H](NC(=O)c1ccc(-c2ccc(C(F)(F)F)c(F)c2)[nH]1)c1ncc(CO)s1,25.6
4,NC[C@@H](NC(=O)c1ccc(-c2cc(F)c(Cl)c(F)c2)[nH]1)c1nc(CO)c(CO)s1,89.9
5,CNC[C@H](NC(=O)c1ccc(-c2ccc(C(F)(F)F)cc2)[nH]1)c1nc(CO)cs1,17

# Test system: not listed separately
# Assay: Induction viral infection in pseudovirus HIV1 ADA infected in dog Cf2Th-CCR5 cells incubated for overnight followed by pretreated for 30 mins and added to cells measured after 48 hrs by luciferase-based assay
# Assay type: cell-based
# Conditions: human immunodeficiency virus 1, cf2th-ccr5, 48.5 h
row,SMILES,Activity
1,NC[C@@H](NC(=O)c1ccc(-c2ccc(C(F)(F)F)cc2)[nH]1)c1ncc(CO)s1,Non-Toxic
2,NC[C@H](NC(=O)c1ccc(-c2cc(F)c(Cl)c(F)c2)[nH]1)c1nc(CO)cs1,Non-Toxic

# Test system: Human immunodeficiency virus 1
# Assay: Antiviral activity against pseudovirus HIV-1 HXB-2 harboring Env I424F mutant infected in human U87.CD4.CXCR4 cells assessed as reduction in viral infection pretreated for 30 mins before viral infection and measured after 3 days by luciferase based assay
# Assay type: functional, cell-based, M:B_HXB2R
# Conditions: not given
# Method in brief: as §3
row,SMILES,IC50 [µM]
1,NC[C@H](NC(=O)c1ccc(-c2cc(F)c(Cl)c(F)c2)[nH]1)c1nc(CO)cs1,1.3

# Test system: Human immunodeficiency virus 1
# Assay: Antiviral activity against pseudovirus HIV-1 HXB-2 harboring Env M434I mutant infected in human U87.CD4.CXCR4 cells assessed as reduction in viral infection pretreated for 30 mins before viral infection and measured after 3 days by luciferase based assay
# Assay type: functional, cell-based, M:B_HXB2R
# Conditions: not given
# Method in brief: as §3
row,SMILES,IC50 [µM]
1,NC[C@@H](NC(=O)c1ccc(-c2ccc(C(F)(F)F)cc2)[nH]1)c1ncc(CO)s1,0.97

# Test system: not listed separately
# Assay: Metabolic stability in human liver microsomes assessed as parent compound remaining at 3 uM incubated for 120 mins by LC-MS/MS analysis
# Assay type: ADME, Microsome
# Conditions: read-out: Stabilty
row,SMILES,"remaining at 2 h, 3 µM [%]"
1,NC[C@H](NC(=O)c1ccc(-c2cc(F)c(Cl)c(F)c2)[nH]1)c1nc(CO)cs1,90.4

# Test system: Human immunodeficiency virus 1
# Assay: Antiviral activity against HIV-1 ADA infected in human MOLT-4 cells assessed as reduction in viral transmission to TZM-bl cells incubated for 48 hrs by luciferase based assay
# Assay type: functional, organism-based
# Conditions: Human immunodeficiency virus 1, ADA, MOLT-4, 48 h
row,SMILES,IC50 [µM]
1,NC[C@@H](NC(=O)c1ccc(-c2ccc(C(F)(F)F)cc2)[nH]1)c1ncc(CO)s1,1
2,NC[C@H](NC(=O)c1ccc(-c2cc(F)c(Cl)c(F)c2)[nH]1)c1nc(CO)cs1,0.44

# Test system: not listed separately
# Assay: Cytotoxicity against dog Cf2Th-CCR5 cells assessed as reduction in cell viability incubated for 48 hrs by XTT assay
# Assay type: cell-based, Canis lupus familiaris
# Conditions: Cf2Th-CCR5 cells
row,SMILES,CC50 at 48 h [µM]
1,NC[C@H](NC(=O)c1ccc(-c2cc(F)c(Cl)c(F)c2)[nH]1)c1nc(CO)cs1,> 51

# Same assay, conditions: cf2th-ccr5, 48 h
row,SMILES,CC50 [µM]
1,CC1(C)CC(NC(=O)C(=O)Nc2ccc(Cl)cc2)CC(C)(C)N1,> 60
2,NC[C@@H](NC(=O)c1ccc(-c2ccc(C(F)(F)F)cc2)[nH]1)c1ncc(CO)s1,37.7

# Test system: not listed separately
# Assay: Solubility in 2 % DMSO at pH 7.4 at 500 uM incubated for 90 mins in shaker by spectrophotometry
# Assay type: physicochemical
# Conditions: not given
# Method in brief: as §2
row,SMILES,"solubility kinetic at […], 500 µM [µM]"
1,NC[C@H](NC(=O)c1ccc(-c2cc(F)c(Cl)c(F)c2)[nH]1)c1nc(CO)cs1,100
